Source: PMC10734015 (ACS Omega, 2023)
Converted amounts (≈) assume the structure as drawn. Like-named read-outs stand apart in the source and are kept apart here.

Experiments:
[1] = tested on: anti-mitragynine antibody; assay: Cross-reactivity study by CI-ELISA; assay type: binding, rabbit; conditions: for IC50 values: CI-ELISA, compounds at 0.001–50.0 μg/mL, 4PL fit; for cross-reactivity (%): calculated from IC50 values relative to mitragynine (eq 3)
Method in brief: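 Plates coated overnight (16 h) at 4 °C with mitragynine-OVA at 0.25 μg/mL in PBS pH 7.4, washed three times in PBS, then blocked with 5% (w/v) skimmed blocker. Rabbit polyclonal IgG raised against C22-MG-cBSA was used at 1/1000 v/v in 0.05% Tween 20 and pre-incubated with test compound before transfer to wells. Detection used goat anti-rabbit-HRP at 1/2500 v/v.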

[2] = ELISA with pre-incubation (inhibition method); cited from earlier work
[3] = ELISA with pre-incubation (inhibition method); cited from earlier work; remark: listed apart in the source

Row | Compound | IC50 values [1] | cross-reactivity (%) [1] | IC50 [2] | IC50 [3]
1 | corynantheidine | 1.854 | 10.08% | – | –
2 | COC(=O)C1=CO[C@@H](C)[C@@H]2CN3CCc4c([nH]c5ccc(OC)cc45)[C@@H]3C[C@H]12 [aricine] | 9.819 | 1.90% | – | –
3 | CC1(C)C(C(=O)OC(C#N)c2cccc(Oc3ccccc3)c2)C1(C)C (centres unmarked) [fenpropathrin] | – | – | 0.34 µg/mL (≈ 0.973 µM) | –
4 | CN(C)CCCN1c2ccccc2Sc2ccc(Cl)cc21 [chlorpromazine] | – | – | – | 0.00058 µg/mL (≈ 0.00182 µM)
5 | COC(=O)[C@H]1[C@H]2C[C@@H]3c4[nH]c5cc(OC)ccc5c4CCN3C[C@H]2C[C@@H](OC(=O)c2cc(OC)c(OC)c(OC)c2)[C@@H]1OC [reserpine] | 9.889 | 1.89% | – | –
